Source: ChEMBL document CHEMBL4219243, “Characterization of Protease-Activated Receptor (PAR) ligands: Parmodulins are reversible allosteric inhibitors of PAR1-driven calcium mobilization in endothelial cells” (Bioorg Med Chem, 2018)
pIC50: −log10 of the molar value. Active and inactive are the calls of the source. The rule behind the calls is not given here.

Key:
[1] = molecular target: T1, Proteinase-activated receptor 1 (Homo sapiens) (UniProt P25116); assay: (§1) Antagonist activity at PAR1 in human EAhy926 cells assessed as inhibition of TFLLRN-NH2-induced intracellular calcium mobilization pretreated for 15 mins followed by TFLLRN-NH2 addition measured at 5 secs interval for 250 secs by Fluo-4/AM dye based fluorescence assay; format: functional, cell-based; set-up: concentration or dose not given beside the values
T1 sequence (whole entry): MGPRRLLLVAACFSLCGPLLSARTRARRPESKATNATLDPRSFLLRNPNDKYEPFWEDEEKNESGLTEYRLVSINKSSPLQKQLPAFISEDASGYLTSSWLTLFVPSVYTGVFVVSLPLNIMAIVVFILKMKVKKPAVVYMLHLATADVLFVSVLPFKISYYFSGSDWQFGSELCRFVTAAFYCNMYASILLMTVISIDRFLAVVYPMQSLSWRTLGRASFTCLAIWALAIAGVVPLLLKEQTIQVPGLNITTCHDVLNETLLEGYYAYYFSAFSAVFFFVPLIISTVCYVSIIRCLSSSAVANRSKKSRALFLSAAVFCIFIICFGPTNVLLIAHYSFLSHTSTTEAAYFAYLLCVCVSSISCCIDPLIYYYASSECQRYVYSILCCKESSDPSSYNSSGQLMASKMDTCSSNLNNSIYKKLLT
How it was run: (§2)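 EA.hy926 cells were used at passage 2–11, seeded at 25,000/well and grown 40–48 h at 37 °C to >80% confluence. Cells were loaded with Fluo-4/AM (2 μM) in HBSS-HEPES containing 2.5 mM probenecid, pH 7.4, for 40–50 min, then washed twice. Antagonist in 10% DMSO vehicle was added for 15 min at 37 °C before agonist. Agonist was 5 μM TFLLRN-NH₂; ex 485/em 525 nm.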

[2] = molecular target: T2, Proteinase-activated receptor 1 (Homo sapiens, UniProt P25116); assay: as §1; format: functional, cell-based; conditions: for pIC50: read-out: IC50; for IC50: read-out: pIC50 (converted); how it was run: as §2
T2 sequence (P25116 whole entry): T1 sequence (whole entry)

[3] = molecular target: Proteinase-activated receptor 2 (Homo sapiens) (UniProt P55085); format: functional, cell-based; conditions: 0.316 uM
[4] = molecular target: Proteinase-activated receptor 2 (Homo sapiens) (UniProt P55085); assay: Antagonist activity at PAR2 in human EAhy926 cells assessed as inhibition of SLIGKV-NH2-induced intracellular calcium mobilization at 10 uM pretreated for 15 mins followed by SLIGKV-NH2 addition measured at 5 secs interval for 250 secs by Fluo-4/AM dye based fluorescence assay; format: functional, cell-based
How it was run: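 EA.hy926 monolayers were Fluo-4/AM-loaded (2 μM, with 2.5 mM probenecid in HBSS-HEPES) and pretreated 15 min at 37 °C with 10 μM antagonist in 10% DMSO vehicle. They were then stimulated with 3.16 μM SLIGKV-NH₂. Fluorescence (485/525 nm) was read every 5 s. The peak rise over basal, divided by basal, was normalized to the vehicle well.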

[5] = molecular target: T1, Proteinase-activated receptor 1 (Homo sapiens); assay: Negative allosteric modulation of PAR1 in human EAhy926 cells assessed as inhibition of TFLLRN-NH2-induced intracellular calcium mobilization at 10 uM pretreated for 20 to 30 mins followed by compound washout and subsequent incubation for 10 mins prior to TFLLRN-NH2 addition measured at 5 secs interval for 250 secs by Fluo-4/AM dye based fluorescence assay; format: functional, cell-based
How it was run: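 EA.hy926 cells grown 40–48 h to confluence, loaded with Fluo-4/AM in HBSS-HEPES with 2.5 mM probenecid for 40–50 min at 37 °C, washed. Antagonist or vehicle (10% DMSO) added for 20–30 min, then washed twice with buffer, 10 min at 37 °C each. TFLLRN-NH2 (5 μM) added; emission 525 nm (ex 485) read against basal.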

[6] = molecular target: T1, Proteinase-activated receptor 1 (Homo sapiens); format: functional, cell-based; conditions: 0.316 uM
[7] = molecular target: T1, Proteinase-activated receptor 1 (Homo sapiens); assay: Antagonist activity at PAR1 in human EAhy926 cells assessed as inhibition of TFLLRN-NH2-induced intracellular calcium mobilization at 10 uM pretreated for 15 mins followed by TFLLRN-NH2 addition measured at 5 secs interval for 250 secs by Fluo-4/AM dye based fluorescence assay; format: functional, cell-based
[8] = molecular target: T1, Proteinase-activated receptor 1 (Homo sapiens); conditions: 0.316 uM
[9] = molecular target: T3, Proteinase-activated receptor 2 (Homo sapiens, UniProt P55085); assay: Antagonist activity at PAR2 in human EAhy926 cells assessed as inhibition of SLIGKV-NH2-induced intracellular calcium mobilization pretreated for 15 mins followed by SLIGKV-NH2 addition measured at 5 secs interval for 250 secs by Fluo-4/AM dye based fluorescence assay; format: functional, cell-based
T3 sequence (P55085 whole entry): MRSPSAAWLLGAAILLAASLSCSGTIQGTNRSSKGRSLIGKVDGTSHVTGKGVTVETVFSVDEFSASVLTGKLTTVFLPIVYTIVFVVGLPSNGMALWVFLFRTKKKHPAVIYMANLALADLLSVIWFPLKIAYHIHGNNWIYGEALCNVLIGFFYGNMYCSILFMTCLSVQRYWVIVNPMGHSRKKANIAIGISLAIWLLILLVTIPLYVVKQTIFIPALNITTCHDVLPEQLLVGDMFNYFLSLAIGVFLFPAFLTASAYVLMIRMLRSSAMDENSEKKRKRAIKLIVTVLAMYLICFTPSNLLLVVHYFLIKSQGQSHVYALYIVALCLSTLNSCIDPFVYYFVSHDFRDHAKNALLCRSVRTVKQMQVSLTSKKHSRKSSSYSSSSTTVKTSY
How it was run: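 EA.hy926 monolayers (25,000 cells/well, 40–48 h) were loaded with 2 µM Fluo-4/AM for 40–50 min at 37 °C in HBSS-HEPES with 2.5 mM probenecid, pH 7.4. Antagonist in 10% DMSO vehicle was added for 15 min at 37 °C, then SLIGKV-NH2 (5 µM for curves, 3.16 µM for selectivity). Read at ex485/em525, 20 basal scans. Peak RFU/basal was normalised to a same-column vehicle well; curves from ≥3 repeats fitted by 4-parameter regression.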

CCOc1cc2c(c(F)c1OCC)C(=N)N(CC(=O)c1cc(N3CCOCC3)c(OC)c(C(C)(C)C)c1)C2 [ATOPAXAR]
inhibition [1]: 94% | pIC50 [2]: 7.48 | inhibition [3]: inactive

CCCCC(=O)Nc1cccc(NC(=O)c2ccccc2Br)c1
inhibition [1]: 49%

C#CCCC(=O)Nc1cccc(NC(=O)c2ccccc2Br)c1
inhibition [1]: 79% | pIC50 [2]: 4.09 | IC50 [2]: 100 µM

CCCC(=O)Nc1cccc(NC(=O)c2ccccc2Br)c1
pIC50 [2]: 6.07 | inhibition [4]: inactive | inhibition [5]: Active

CC(C)CC(=O)Nc1cccc(NC(=O)c2ccccc2Br)c1
inhibition [1]: 74% | pIC50 [2]: 5.50 | inhibition [5]: Active

CCCC(=O)Nc1cccc(NC(=O)c2ccccc2N=[N+]=[N-])c1
inhibition [1]: 77% | pIC50 [2]: 4.03

CCC(=O)Nc1cccc(NC(=O)c2ccccc2Br)c1
inhibition [1]: 68% | pIC50 [2]: 5.48 | IC50 [2]: 3.16 µM

CCCCNc1cccc(NC(=O)c2ccccc2Br)c1
pIC50 [2]: 6.01 | inhibition [4]: inactive | inhibition [5]: Active

C#CCCC(=O)NCC[C@H](NC(=O)[C@H](Cc1ccc(F)c(F)c1)NC(=O)Nc1ccc2c(CN3CCCC3)nn(Cc3c(Cl)cccc3Cl)c2c1)C(=O)NCc1ccccc1
inhibition [1]: 76% | IC50 [2]: 0.316 µM

NCC[C@H](NC(=O)[C@H](Cc1ccc(F)c(F)c1)NC(=O)Nc1ccc2c(CN3CCCC3)nn(Cc3c(Cl)cccc3Cl)c2c1)C(=O)NCc1ccccc1
pIC50 [2]: 7.70 | inhibition [3]: inactive | inhibition [6]: Active

Clc1ccc(Cn2c(Cc3ccccc3)nc3ccccc32)cc1
inhibition [7]: inactive

CCOC(=O)N[C@@H]1CC[C@@H]2[C@@H](C1)C[C@H]1C(=O)O[C@H](C)[C@H]1[C@H]2/C=C/c1ccc(-c2cccc(F)c2)cn1
inhibition [3]: inactive | inhibition [8]: inactive

CC[C@H](C)[C@H](NC(=O)[C@H](CC1CCCCC1)NC(=O)c1ccno1)C(=O)NCc1ccccc1OC
inhibition [7]: inactive | pIC50 [9]: 5.77
